Assay results from the RNAGym collection of RNA variant scans (doi:10.1126/science.aae0568).
Fewer inactive variants are shown than the library holds.

B1: tRNA (parent)
chain: GUUCCGUUGGCGUAAUGGUAACGCGUCUCCCUCCUAAGGAGAAGACUGCGGGUUCGAGUCCCGUACGGAACG

Variants of: B1
Experiment: yeast fitness relative to wild type (ratio to wild type); higher = fitter; tRNA-Arg(CCU), competitive growth, 37 C, YPD
Method in brief: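 Genotype frequency changes were the basis for Darwinian fitness relative to wild type. The frequencies came from 100-nucleotide paired-end sequencing of gene amplicons from the start population and each end population of pooled yeast strains with tRNA-Arg(CCU) gene variants at the native locus. Competition ran in YPD at 37°C for 24 hours in six replicates, genotypes needed ≥ 100 starting reads, and estimates < 0.5 were set to 0.5.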

Variant	yeast fitness
U7C C33U G58A C66A	≤ 0.5
C4A C27A G38A C62A	≤ 0.5
C30U G63C	0.757
C11G A21G G44C C61A C62U C66U	≤ 0.5
G12A U19C C34G	0.544
A40G C60G G63C	≤ 0.5
C5U C22G A70U	0.754
G18A C66U	0.736
C5A C24G A65G C66U	≤ 0.5
U8A A43U C49U C55A	≤ 0.5
C11A A14U C30U C33A A36U A57G A69G	≤ 0.5
G10C C27A	0.593
G9C G58A	0.869
G12C A70G	0.845
U2C C5G U59A	0.613
U3A G10C A36U A40C	≤ 0.5
C27G G44C A45G A65G	≤ 0.5
C4G G18A C30U	0.57
U2A G9A C11U A40U A42C A45G G50C C61U C66U	≤ 0.5
C5U A14C A21G C30G C34U G39A C55U	≤ 0.5
C24U A36C	0.716
U7A C29U C33U U54A	≤ 0.5
C5U G12C U19A	≤ 0.5
A45C U54C C66U	0.606

Variant	yeast fitness
A15C G17A G38C U59C	0.569
G12C A14G A15C G52C	≤ 0.5
A20G C46A C61G	≤ 0.5
C24U A42U G52C G63A	≤ 0.5
G9A C27U C46G	0.708
A21U A40C A57C A70U	≤ 0.5
C4G C30G U32C	≤ 0.5
U8C C22G A37G C60A A70G	≤ 0.5
C11U C24U A45G C46G C55G	≤ 0.5
C11U C30G A40G G50C G51C	≤ 0.5
C5G U47C A65C	0.558
C49G C61A	0.808
U19C C24G C34A	≤ 0.5
C11G C30G C49U C61G A70G	≤ 0.5
G41A A43U G63A	≤ 0.5
C31A G39A	0.777
U3C G12A C29G C34U A36C C61A	0.587
U2C C4U A42G	0.512
C27A C33U G52C C62G	0.579
C29A C30G G50C A65G	≤ 0.5
A14C C62U A69C	≤ 0.5
U3C C4G C22G C33U A36C A40U	≤ 0.5
U13G C27A G52C C55A C62G	0.601
A21C A45C C49U G67A	≤ 0.5

Variant	yeast fitness
U2A A20G C27G	≤ 0.5
A14U A15G C34G C61U	≤ 0.5
C34U C66U	0.555
C11U A70U	0.88
A20G A37U G48C	0.603
A70C	1.04
U16A A21C A37C G68A	0.551
G44A C46U	0.981
A15U C60G A65U	≤ 0.5
G12A U32G C33U C55G A70G	≤ 0.5
C4G A14C C30U A40U C49U	0.504
G10C C31G A65U	≤ 0.5
C30A C33U	0.738
C29A G41A	0.551
G10C G18C C24U C66U	≤ 0.5
C11A C31A U53A	≤ 0.5
U2G G6A G56C	≤ 0.5
C11G A14U G17A A36G G41A U53A G58C A70C	≤ 0.5
G48C G52C G63C	≤ 0.5
C5G A14C G18A C49U	≤ 0.5
C33A G58C U64G	0.564
C24U G25C C46U G50C	≤ 0.5
C4G G10C C11G A37U A43G	≤ 0.5
G9C C24U C34A G44C C46U G48A A69G	≤ 0.5

Variant	yeast fitness
A45U C49U C61G	0.582
C11A C61G A65C A70C	≤ 0.5
U35A U59A	0.591
C5U C31U G39A A57C	0.574
A15C A37G A57C A69C	0.794
A36C A37C A57C	≤ 0.5
C27U C34U G44A	≤ 0.5
C30A G58C	1
C5U G10A C27G U35G G44A	≤ 0.5
U54C A65G	0.97
C27U A36G U47G G50A	≤ 0.5
C27U C60U	0.849
G10A A15G C49G G68U	≤ 0.5
C30A U53A	0.618
C11A C30G C31U U32C G52A	0.566
G6C A21G G48A A57C G67A	≤ 0.5
G63A C66U	0.826
A14G C29G A37G	≤ 0.5
U2G A20C G44A A45G	0.712
U7A G18C C27A C31G A43G	≤ 0.5
C27G C30G A43C	≤ 0.5
A14G A20U A40G U54C	≤ 0.5
G9C C24G A65C	≤ 0.5
G25C C46G C49U U64G	≤ 0.5

Variant	yeast fitness
U16C C46G A57U	0.588
A40G A45C C49G G67C A69U	≤ 0.5
C49G U54A G68U A69U	0.566
G9A A69C	1.05
C5U U19G C66A	0.531
C22U A40C	0.7
A21G C27A A36U A40G	0.587
C5A A14G A43U	≤ 0.5
C30U U32C U54A	≤ 0.5
C4G C34A C66U	≤ 0.5
C4A C11G U13A A20C C22U A36C	0.705
U8C G50C C55A C60A	≤ 0.5
A15G G48A G58C	0.759
G6A C30A	0.845
U16C C22A C31G C46A C49U U54C G68A	≤ 0.5
C5G C22A	0.766
A14G C34A A69C	0.605
G6A A14U C55U C61A	≤ 0.5
A20G G38C C66A	≤ 0.5
U7C U13G C30U A65U	0.619
C4G U16C C31U	0.554
C11G C22G C24U G50C	≤ 0.5
C60G C61U	0.626
C11U C31G C46G	0.673

Variant	yeast fitness
C11G A20C C24U A36C C66U G67A	≤ 0.5
A15U C31G C34U A40C	0.531
C5G A36U C61U A65C G67A G68A	≤ 0.5
C11G C27U A43C C61G	≤ 0.5
C22A U28G G58C U64C	≤ 0.5
G9C A42C A69C	0.564
U53G G63C A69C	≤ 0.5
A14U A20G	0.749
U59A G67C	0.813
G9A C66G G68C	0.571
U13G U28A C55G C66A	0.63
G6C A14G G39C	≤ 0.5
C5G C31U A36C G38A U54A	≤ 0.5
U7A A37G	0.585
U32A C46U	0.623
G6A A36G C60G C66U	≤ 0.5
G18C A43U	0.674
U13C A36G C62U	0.693
G12C C24U A42U C46A C55U C61G A69C	≤ 0.5
C11U C22G A70U	0.722
C31U G38A	0.81
C4U G6A A20C C60G A65U A69G	≤ 0.5
U2C C11U A65C	0.583
C31G A43C A70U	0.637

Variant	yeast fitness
G6A A43U C46A	0.649
C11G A15C C24U A43U C66U	≤ 0.5
A15G A36G U54A	≤ 0.5
C4A C11U G41A C60G A65G	≤ 0.5
C4G U53A	0.594
C5G A15C G48C G68U	≤ 0.5
C5U G38A	1.03
C5U C29G C34G	0.542
A20C U32A	0.719
C4A C31G C55A	0.534
C4G G23A C24A C31A A36G	≤ 0.5
C22U C34G A40C C46G	≤ 0.5
G6A G18A C30U C55G	≤ 0.5
G10C A20G U26C C46U	≤ 0.5
C34A A36U G52A C60A	≤ 0.5
G9A C29G	0.555
G10A C31A G41C	≤ 0.5
U8A G17A C24U A69C	0.693
U3C C24G C61U	0.528
U2A G6A U7C A15C C29G C33U	≤ 0.5
A37C U47G C62G G68A	0.549
G18A A20U U59G	≤ 0.5
U8C A14U A42C G52A G56C	≤ 0.5
